Results: ChEMBL document CHEMBL5357072, “Structural Modification of Noscapine via Photoredox/Nickel Dual Catalysis for the Discovery of S-Phase Arresting Agents” (ACS Med Chem Lett, 2024)

Key:
Assay type in all cases: functional
Details in all cases: read-out: GI
JeKo-1 = experiment: Antiproliferative activity against human JeKo-1 cells assessed as cell growth inhibition at 10 uM incubated for 48 hrs by CCK8 assay relative to control
Method in brief: (§1)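 Single-concentration screen of six cancer cell lines. Cells were exposed to 10 μM compound and growth was measured by CCK-8 assay. Results are reported as inhibition rate at 10 μM.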

U-251 = experiment: Antiproliferative activity against human U-251 cells assessed as cell growth inhibition at 10 uM incubated for 48 hrs by CCK8 assay relative to control; method in brief: as §1
NB-4 = experiment: Antiproliferative activity against human NB4 cells assessed as cell growth inhibition at 10 uM incubated for 48 hrs by CCK8 assay relative to control; method in brief: as §1
A549 = experiment: Antiproliferative activity against human A549 cells assessed as cell growth inhibition at 10 uM incubated for 48 hrs by CCK8 assay relative to control; method in brief: as §1
MOLM-13 = experiment: Antiproliferative activity against human MOLM-13 cells assessed as cell growth inhibition at 10 uM incubated for 48 hrs by CCK8 assay relative to control; method in brief: as §1
HeLa = experiment: Antiproliferative activity against human HeLa cells assessed as cell growth inhibition at 10 uM incubated for 48 hrs by CCK8 assay relative to control; method in brief: as §1

| SMILES | inhibition of growth at 10 µM (JeKo-1) [%] | inhibition of growth at 10 µM (U-251) [%] | inhibition of growth at 10 µM (NB-4) [%] | inhibition of growth at 10 µM (A549) [%] | inhibition of growth at 10 µM (MOLM-13) [%] | inhibition of growth at 10 µM (HeLa) [%] |
| --- | --- | --- | --- | --- | --- | --- |
| CCOP(=O)(CCc1c2c(c(OC)c3c1OCO3)[C@H]([C@H]1OC(=O)c3c1ccc(OC)c3OC)N(C(=O)OC(C)(C)C)CC2)OCC | 12.1 | < 5 | 6.64 | < 5 | 31.1 | < 5 |
| COc1ccc2c(c1OC)C(=O)O[C@@H]2[C@H]1c2c(c(CCCC(F)(F)F)c3c(c2OC)OCO3)CCN1C(=O)OC(C)(C)C | 25.6 | < 5 | 31.5 | < 5 | 36 | < 5 |
| COc1ccc2c(c1OC)C(=O)O[C@@H]2[C@H]1c2c(c(CC3CCN3C(=O)OC(C)(C)C)c3c(c2OC)OCO3)CCN1C(=O)OC(C)(C)C (some centres not stated) | 12.9 | < 5 | 13.8 | < 5 | 43.2 | < 5 |
| COc1ccc2c(c1OC)C(=O)O[C@@H]2[C@H]1c2c(c(CCNC(=O)OC(C)(C)C)c3c(c2OC)OCO3)CCN1C(=O)OC(C)(C)C | 14 | < 5 | 29.9 | < 5 | 43.5 | < 5 |
| COc1ccc2c(c1OC)C(=O)O[C@@H]2[C@H]1c2c(c(C3CC4CCC3C4)c3c(c2OC)OCO3)CCN1C(=O)OC(C)(C)C (some centres not stated) | < 5 | < 5 | 15 | < 5 | 48.6 | < 5 |
| COc1ccc2c(c1OC)C(=O)O[C@@H]2[C@H]1c2c(c(C3COC3)c3c(c2OC)OCO3)CCN1C(=O)OC(C)(C)C | 13.3 | 12.3 | 9.21 | < 5 | 11.7 | 14.9 |
| COc1ccc2c(c1OC)C(=O)O[C@@H]2[C@H]1c2c(c(C3CCN(C(=O)OC(C)(C)C)CC3)c3c(c2OC)OCO3)CCN1C(=O)OC(C)(C)C | 22.3 | < 5 | 21.2 | 14.7 | 62.9 | 17.5 |
| COc1ccc2c(c1OC)C(=O)O[C@@H]2[C@H]1c2c(c(CC3CCCO3)c3c(c2OC)OCO3)CCN1C(=O)OC(C)(C)C (some centres not stated) | 15.6 | 29.8 | 7.48 | < 5 | 44.9 | 24.7 |
| COCCCc1c2c(c(OC)c3c1OCO3)[C@H]([C@H]1OC(=O)c3c1ccc(OC)c3OC)N(C(=O)OC(C)(C)C)CC2 | 23.3 | < 5 | 27.2 | < 5 | 30.4 | < 5 |
| COc1ccc2c(c1OC)C(=O)O[C@@H]2[C@H]1c2c(c(C3CCC3)c3c(c2OC)OCO3)CCN1C(=O)OC(C)(C)C | < 5 | < 5 | 13.5 | < 5 | 40.4 | < 5 |
| COc1ccc2c(c1OC)C(=O)O[C@@H]2[C@H]1c2c(c(CC3CN(C(=O)OC(C)(C)C)C3)c3c(c2OC)OCO3)CCN1C(=O)OC(C)(C)C | 48 | < 5 | 63.1 | 10.6 | 59 | < 5 |
| COc1ccc2c(c1OC)C(=O)O[C@@H]2[C@H]1c2c(c(CCCCCC#N)c3c(c2OC)OCO3)CCN1C(=O)OC(C)(C)C | 19.9 | 19.1 | 14.1 | < 5 | 46.3 | 16.1 |
| COc1ccc2c(c1OC)C(=O)O[C@@H]2[C@H]1c2c(c(CC3(F)CN(C(=O)OC(C)(C)C)C3)c3c(c2OC)OCO3)CCN1C(=O)OC(C)(C)C | 43.9 | < 5 | 42.5 | < 5 | 61.5 | 8.57 |
| COc1ccc2c(c1OC)C(=O)O[C@@H]2[C@H]1c2c(c(CC[Si](C)(C)C)c3c(c2OC)OCO3)CCN1C(=O)OC(C)(C)C | < 5 | < 5 | 21.9 | < 5 | 46.9 | < 5 |
| COc1ccc2c(c1OC)C(=O)O[C@@H]2[C@H]1c2c(c(C3CCCC3)c3c(c2OC)OCO3)CCN1C(=O)OC(C)(C)C | 5.81 | < 5 | 11.6 | < 5 | 40 | < 5 |
| COc1ccc2c(c1OC)C(=O)O[C@@H]2[C@H]1c2c(c(CC3CCN(C(=O)OC(C)(C)C)CC3)c3c(c2OC)OCO3)CCN1C(=O)OC(C)(C)C | 22.7 | < 5 | 37.3 | < 5 | 58.1 | < 5 |
| COc1ccc2c(c1OC)C(=O)O[C@@H]2[C@H]1c2c(c(C3CCC(C)(C)CC3)c3c(c2OC)OCO3)CCN1C(=O)OC(C)(C)C | 7.49 | < 5 | 29.6 | < 5 | 47.6 | < 5 |
| COc1ccc2c(c1OC)C(=O)O[C@@H]2[C@H]1c2c(c(C3CCOC3)c3c(c2OC)OCO3)CCN1C(=O)OC(C)(C)C (some centres not stated) | 20.8 | 32.1 | 23.3 | < 5 | 43.6 | < 5 |
| COc1ccc2c(c1OC)C(=O)O[C@@H]2[C@H]1c2c(c(CC3CCOCC3)c3c(c2OC)OCO3)CCN1C(=O)OC(C)(C)C | 20.4 | 13.2 | 4.77 | < 5 | 48.4 | 23 |
| COc1ccc2c(c1OC)C(=O)O[C@@H]2[C@H]1c2c(c(CC3CCN(C(=O)OC(C)(C)C)C3)c3c(c2OC)OCO3)CCN1C(=O)OC(C)(C)C (some centres not stated) | 7.92 | < 5 | 23.2 | < 5 | 52.5 | < 5 |
| COc1ccc2c(c1OC)C(=O)O[C@@H]2[C@H]1c2c(c(C3CCCCC3)c3c(c2OC)OCO3)CCN1C(=O)OC(C)(C)C | < 5 | < 5 | 6.53 | < 5 | 46.1 | < 5 |
| COc1ccc2c(c1OC)C(=O)O[C@@H]2[C@H]1c2c(c(C3CN(C(=O)OC(C)(C)C)C3)c3c(c2OC)OCO3)CCN1C(=O)OC(C)(C)C | 17.6 | < 5 | 30.1 | < 5 | 49.7 | < 5 |
| COc1ccc2c(c1OC)C(=O)O[C@@H]2[C@H]1c2c(c(CCCNC(=O)OC(C)(C)C)c3c(c2OC)OCO3)CCN1C(=O)OC(C)(C)C | 10.6 | < 5 | 28.9 | < 5 | 48.2 | < 5 |
| COc1ccc2c(c1OC)C(=O)O[C@@H]2[C@H]1c2c(c(C3CCN(C(=O)OC(C)(C)C)C3)c3c(c2OC)OCO3)CCN1C(=O)OC(C)(C)C (some centres not stated) | 14.9 | < 5 | 22.1 | 17.7 | 54.8 | < 5 |
| COc1ccc2c(c1OC)C(=O)O[C@@H]2[C@H]1c2c(c(CC3CCCN3C(=O)OC(C)(C)C)c3c(c2OC)OCO3)CCN1C(=O)OC(C)(C)C (some centres not stated) | 15.7 | < 5 | 29.7 | < 5 | 48.1 | 8.57 |
| COc1ccc2c(c1OC)C(=O)O[C@@H]2[C@H]1c2c(c(C3CCOCC3)c3c(c2OC)OCO3)CCN1C(=O)OC(C)(C)C | 12 | < 5 | 4.36 | < 5 | 36.8 | < 5 |
| COc1ccc2c(c1OC)C(=O)O[C@@H]2[C@H]1c2c(c(C3CC3)c3c(c2OC)OCO3)CCN1C(=O)OC(C)(C)C | 6.87 | < 5 | 7.63 | < 5 | 19.5 | < 5 |
